Test system: HEK-293T
Experiment: Multiplex assay against HEK293T
Type: toxicity, cell-based
Settings: human
In short: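 Live cells carried four stains from seeding: Hoechst33342, BioTracker Green Microtubule Cytoskeleton Dye, MitoTracker Red and Annexin V Alexa Fluor 680. They were imaged on a CQ1 microscope at 37°C and 5% CO2 after compound addition. Using CellPathfinder machine-learning gating, cells were split into Hoechst high-intensity objects or normal cells, normal cells into healthy, pyknosed or fragmented nuclei, and pyknosed cells into mitotic or apoptotic; tubulin, mitochondrial-mass and membrane-permeability phenotypes are per cents of healthy-nucleus cells.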

[1] = 12 h, 1 µM, compound concentration 1 uM, replicate 1
[2] = 12 h, 1 µM, compound concentration 1 uM, replicate 2
[3] = 12 h, 10 µM, compound concentration 10 uM, replicate 1
[4] = 12 h, 10 µM, compound concentration 10 uM, replicate 2
[5] = 24 h, 1 µM, compound concentration 1 uM, replicate 1
[6] = 24 h, 1 µM, compound concentration 1 uM, replicate 2
[7] = 24 h, 10 µM, compound concentration 10 uM, replicate 1
[8] = 24 h, 10 µM, compound concentration 10 uM, replicate 2
[9] = 48 h, 1 µM, compound concentration 1 uM, replicate 1
[10] = 48 h, 1 µM, compound concentration 1 uM, replicate 2
[11] = 48 h, 10 µM, compound concentration 10 uM, replicate 1
[12] = 48 h, 10 µM, compound concentration 10 uM, replicate 2

## Cc1ccc(F)cc1C(=O)Nc1ccc(C(=O)N2Cc3cccn3Cc3ccccc32)c(Cl)c1 [LIXIVAPTAN]
[1]
  Population Apoptotic (%): 36%
  Population Fragmented Nuclei (%): 5%
  Population Healthy Nuclei (%): 83%
  Population Hoechst High Intensity Objects (%): 7%
  Population Membrane Permeable-Phenotype (%): 0%
  Population Mitochondria Different-Phenotype (%): 45%
  Population Mitotic Cells (%): 63%
  Population Normal (%): 92%
  Population Pyknosed Nuclei (%): 10%
  Population Tubulin-Different-Phenotype (%): 38%
  Total Cell Count: 486
[2]
  Population Apoptotic (%): 40%
  Population Fragmented Nuclei (%): 6%
  Population Healthy Nuclei (%): 74%
  Population Hoechst High Intensity Objects (%): 5%
  Population Mitochondria Different-Phenotype (%): 57%
  Population Mitotic Cells (%): 60%
  Population Normal (%): 94%
  Population Pyknosed Nuclei (%): 19%
  Population Tubulin-Different-Phenotype (%): 32%
  Total Cell Count: 335
[3]
  Population Apoptotic (%): 46%
  Population Fragmented Nuclei (%): 6%
  Population Healthy Nuclei (%): 70%
  Population Hoechst High Intensity Objects (%): 10%
  Population Membrane Permeable-Phenotype (%): 0%
  Population Mitochondria Different-Phenotype (%): 75%
  Population Mitotic Cells (%): 53%
  Population Normal (%): 89%
  Population Pyknosed Nuclei (%): 22%
  Population Tubulin-Different-Phenotype (%): 78%
  Total Cell Count: 339
[4]
  Population Apoptotic (%): 50%
  Population Healthy Nuclei (%): 67%
  Population Hoechst High Intensity Objects (%): 6%
  Population Membrane Permeable-Phenotype (%): 1%
  Population Mitochondria Different-Phenotype (%): 81%
  Population Mitotic Cells (%): 50%
  Population Normal (%): 93%
  Population Pyknosed Nuclei (%): 25%
  Population Tubulin-Different-Phenotype (%): 67%
  Total Cell Count: 357
[5]
  Population Apoptotic (%): 30%
  Population Fragmented Nuclei (%): 9%
  Population Healthy Nuclei (%): 77%
  Population Hoechst High Intensity Objects (%): 5%
  Population Membrane Permeable-Phenotype (%): 0%
  Population Mitochondria Different-Phenotype (%): 30%
  Population Mitotic Cells (%): 69%
  Population Normal (%): 94%
  Population Pyknosed Nuclei (%): 13%
  Population Tubulin-Different-Phenotype (%): 24%
  Total Cell Count: 595
[6]
  Population Apoptotic (%): 36%
  Population Fragmented Nuclei (%): 10%
  Population Healthy Nuclei (%): 76%
  Population Hoechst High Intensity Objects (%): 7%
  Population Mitochondria Different-Phenotype (%): 42%
  Population Mitotic Cells (%): 63%
  Population Normal (%): 92%
  Population Tubulin-Different-Phenotype (%): 22%
  Total Cell Count: 423
[7]
  Population Apoptotic (%): 37%
  Population Fragmented Nuclei (%): 5%
  Population Healthy Nuclei (%): 69%
  Population Hoechst High Intensity Objects (%): 7%
  Population Membrane Permeable-Phenotype (%): 0%
  Population Mitochondria Different-Phenotype (%): 74%
  Population Mitotic Cells (%): 62%
  Population Normal (%): 92%
  Population Pyknosed Nuclei (%): 24%
  Population Tubulin-Different-Phenotype (%): 71%
  Total Cell Count: 392
[8]
  Population Apoptotic (%): 58%
  Population Fragmented Nuclei (%): 8%
  Population Healthy Nuclei (%): 72%
  Population Hoechst High Intensity Objects (%): 6%
  Population Mitochondria Different-Phenotype (%): 78%
  Population Mitotic Cells (%): 41%
  Population Normal (%): 93%
  Population Pyknosed Nuclei (%): 19%
  Population Tubulin-Different-Phenotype (%): 69%
  Total Cell Count: 401
[9]
  Population Apoptotic (%): 22%
  Population Fragmented Nuclei (%): 12%
  Population Healthy Nuclei (%): 80%
  Population Hoechst High Intensity Objects (%): 2%
  Population Membrane Permeable-Phenotype (%): 0%
  Population Mitochondria Different-Phenotype (%): 19%
  Population Mitotic Cells (%): 77%
  Population Normal (%): 97%
  Population Pyknosed Nuclei (%): 6%
  Population Tubulin-Different-Phenotype (%): 17%
  Total Cell Count: 995
[10]
  Population Apoptotic (%): 17%
  Population Hoechst High Intensity Objects (%): 4%
  Population Mitochondria Different-Phenotype (%): 24%
  Population Mitotic Cells (%): 82%
  Population Normal (%): 95%
  Population Pyknosed Nuclei (%): 7%
  Population Tubulin-Different-Phenotype (%): 21%
  Total Cell Count: 643
[11]
  Population Apoptotic (%): 43%
  Population Fragmented Nuclei (%): 9%
  Population Healthy Nuclei (%): 74%
  Population Hoechst High Intensity Objects (%): 7%
  Population Membrane Permeable-Phenotype (%): 0%
  Population Mitochondria Different-Phenotype (%): 72%
  Population Mitotic Cells (%): 56%
  Population Normal (%): 92%
  Population Pyknosed Nuclei (%): 16%
  Population Tubulin-Different-Phenotype (%): 69%
  Total Cell Count: 489
[12]
  Population Apoptotic (%): 46%
  Population Fragmented Nuclei (%): 11%
  Population Hoechst High Intensity Objects (%): 8%
  Population Mitochondria Different-Phenotype (%): 71%
  Population Mitotic Cells (%): 53%
  Population Normal (%): 91%
  Population Pyknosed Nuclei (%): 14%
  Population Tubulin-Different-Phenotype (%): 59%
  Total Cell Count: 437

Source: ChEMBL document CHEMBL5058577, “EUbOPEN Chemogenomics Library 2 (Multiplex)” (2022)
